For orientation: AUC(0-t) means the area under the concentration-time curve up to a stated or last time point. A low value points to low exposure. As a reminder, the clearance is a measure of how efficiently the substance is removed, as volume per time. The term Cmax denotes the maximum level reached in the sampled fluid or tissue. Broadly, the half-life is the time in which the quantity being followed falls by half. The low end stands for rapid decline, the high end for slow decline. Broadly, the IC50 is the concentration that inhibits the measured activity by half. Read a low IC50 as higher potency. As a reminder, the Tmax is the time at which the peak concentration occurs. A word on the bioavailability: it is the share of a dose that reaches the circulation, judged against a reference dose that is usually intravenous. Higher therefore signals good availability.

Data set [1] can be described thus: AUClast in mouse at 3 mg/kg, iv. The data set is classed as ADME, organism-based. Further details: dose 3 mg/kg, time 0 - last, route intravenous. As to conditions: in vivo. Put shortly:
(§1)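 Mice were dosed at 3 mg/kg intravenously, with plasma sampled at 6 time points and n = 2 mice per time point.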

Data set [2] can be described thus: Clearance in mouse at 3 mg/kg, iv. The data set is classed as ADME, organism-based. As to conditions: in vivo. The gist of the method: as §1
Data set [3] in a line: Cmax in mouse at 3 mg/kg, iv. The data set is classed as ADME, organism-based. Also on record: dose 3 mg/kg, route intravenous. As to conditions: in vivo. Put shortly:
as §1

Data set [4] can be described thus: Half life in mouse at 3 mg/kg, iv. The data set is classed as ADME, organism-based. As to conditions: in vivo. The gist of the method: as §1
Data set [5] addresses T1, Tyrosine-protein kinase Mer (Homo sapiens) (UniProt Q12866).
T1 sequence (whole entry): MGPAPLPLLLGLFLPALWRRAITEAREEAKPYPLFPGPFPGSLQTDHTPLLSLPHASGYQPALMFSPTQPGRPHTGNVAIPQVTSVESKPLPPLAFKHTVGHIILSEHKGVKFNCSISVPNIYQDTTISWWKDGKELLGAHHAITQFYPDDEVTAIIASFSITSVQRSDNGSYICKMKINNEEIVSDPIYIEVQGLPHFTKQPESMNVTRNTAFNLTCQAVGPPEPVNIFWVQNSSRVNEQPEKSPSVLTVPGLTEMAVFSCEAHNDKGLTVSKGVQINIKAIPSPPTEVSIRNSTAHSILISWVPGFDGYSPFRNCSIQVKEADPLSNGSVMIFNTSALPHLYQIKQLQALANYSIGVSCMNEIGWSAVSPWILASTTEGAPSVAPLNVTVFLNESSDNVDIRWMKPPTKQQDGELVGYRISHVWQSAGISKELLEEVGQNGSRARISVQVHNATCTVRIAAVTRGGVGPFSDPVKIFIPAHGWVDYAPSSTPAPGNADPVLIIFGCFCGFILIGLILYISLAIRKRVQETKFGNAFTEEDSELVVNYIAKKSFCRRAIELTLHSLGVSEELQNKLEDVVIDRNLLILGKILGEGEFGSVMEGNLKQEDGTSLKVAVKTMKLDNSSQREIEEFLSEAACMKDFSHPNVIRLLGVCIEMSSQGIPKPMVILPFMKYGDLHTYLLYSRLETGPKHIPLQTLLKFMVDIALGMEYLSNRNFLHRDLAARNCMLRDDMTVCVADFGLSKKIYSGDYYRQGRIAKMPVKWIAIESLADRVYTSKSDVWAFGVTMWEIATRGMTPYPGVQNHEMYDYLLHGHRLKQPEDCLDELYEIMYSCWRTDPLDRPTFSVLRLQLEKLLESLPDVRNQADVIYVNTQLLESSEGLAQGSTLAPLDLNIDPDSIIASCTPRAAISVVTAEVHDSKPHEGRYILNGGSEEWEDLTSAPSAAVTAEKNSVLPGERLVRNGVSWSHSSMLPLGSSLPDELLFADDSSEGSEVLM
As to conditions: 100 nM.

The target in data set [6] is Mast/stem cell growth factor receptor Kit (Homo sapiens, UniProt P10721). Nature of the data set: Inhibition of N-terminal GST-tagged human KIT cytoplasmic domain (544 to 976 end residues) expressed in baculovirus expression system using fluorecence-labeled substrate by MCE assay.
Chain of Mast/stem cell growth factor receptor Kit (P10721 whole entry, the tested form may be a part): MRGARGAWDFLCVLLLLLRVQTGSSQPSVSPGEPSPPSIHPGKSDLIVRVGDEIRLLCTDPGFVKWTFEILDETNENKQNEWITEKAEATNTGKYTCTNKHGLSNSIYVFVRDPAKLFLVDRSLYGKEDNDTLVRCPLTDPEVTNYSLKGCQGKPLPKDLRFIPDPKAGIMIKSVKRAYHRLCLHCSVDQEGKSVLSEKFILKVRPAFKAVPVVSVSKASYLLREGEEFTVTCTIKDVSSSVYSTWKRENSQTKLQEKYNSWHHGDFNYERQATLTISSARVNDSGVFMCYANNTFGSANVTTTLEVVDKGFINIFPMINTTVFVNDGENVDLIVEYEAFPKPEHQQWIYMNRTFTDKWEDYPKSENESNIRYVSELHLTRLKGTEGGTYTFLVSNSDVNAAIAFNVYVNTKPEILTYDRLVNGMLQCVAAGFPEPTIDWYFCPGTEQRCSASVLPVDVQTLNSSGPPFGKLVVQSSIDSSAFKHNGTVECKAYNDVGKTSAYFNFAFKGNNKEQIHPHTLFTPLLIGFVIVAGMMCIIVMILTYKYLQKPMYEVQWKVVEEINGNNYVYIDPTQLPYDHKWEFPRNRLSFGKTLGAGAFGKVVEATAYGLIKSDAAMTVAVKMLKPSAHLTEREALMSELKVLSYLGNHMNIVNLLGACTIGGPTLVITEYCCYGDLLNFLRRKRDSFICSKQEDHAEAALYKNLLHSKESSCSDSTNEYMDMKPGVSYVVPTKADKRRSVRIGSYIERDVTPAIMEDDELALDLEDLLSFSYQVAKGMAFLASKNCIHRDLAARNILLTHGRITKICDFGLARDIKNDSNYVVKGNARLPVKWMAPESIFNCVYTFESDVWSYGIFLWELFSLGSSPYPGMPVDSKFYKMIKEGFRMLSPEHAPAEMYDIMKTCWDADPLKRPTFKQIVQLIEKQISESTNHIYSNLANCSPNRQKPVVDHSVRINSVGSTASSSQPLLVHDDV
Data set [7] can be described thus: Tmax in NSG mouse xenografted with human 697 cells at 30 mg/kg, ip administered as single dose. The data set is classed as ADME, organism-based. The note with it: in vivo. On the technique in general: A xenograft is tissue or cells of one species grown in another, often human tumour cells in immunodeficient mice.
Data set [8] can be described thus: Half life in NSG mouse xenografted with human 697 cells at 30 mg/kg, ip administered as single dose. The data set is classed as ADME, organism-based. As to conditions: in vivo.
A short description of data set [9]: Cmax in mouse at 3 mg/kg, ip. The note with it: in vivo. Further details: dose 3 mg/kg, route intraperitoneal. The data set is classed as ADME, organism-based. The gist of the method:
(§2)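 Mice were dosed at 3 mg/kg by oral or intraperitoneal route in an extended PK study. Oral bioavailability was derived against the iv route.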

Data set [10] deals with Serine/threonine-protein kinase SIK2 (Homo sapiens, UniProt Q9H0K1). Nature of the data set: Inhibition of N-terminal GST-tagged full length human QIK (1 to 926 end residues) expressed in baculovirus expression system using fluorecence-labeled substrate by MCE assay.
Chain of Serine/threonine-protein kinase SIK2 (Q9H0K1 whole entry): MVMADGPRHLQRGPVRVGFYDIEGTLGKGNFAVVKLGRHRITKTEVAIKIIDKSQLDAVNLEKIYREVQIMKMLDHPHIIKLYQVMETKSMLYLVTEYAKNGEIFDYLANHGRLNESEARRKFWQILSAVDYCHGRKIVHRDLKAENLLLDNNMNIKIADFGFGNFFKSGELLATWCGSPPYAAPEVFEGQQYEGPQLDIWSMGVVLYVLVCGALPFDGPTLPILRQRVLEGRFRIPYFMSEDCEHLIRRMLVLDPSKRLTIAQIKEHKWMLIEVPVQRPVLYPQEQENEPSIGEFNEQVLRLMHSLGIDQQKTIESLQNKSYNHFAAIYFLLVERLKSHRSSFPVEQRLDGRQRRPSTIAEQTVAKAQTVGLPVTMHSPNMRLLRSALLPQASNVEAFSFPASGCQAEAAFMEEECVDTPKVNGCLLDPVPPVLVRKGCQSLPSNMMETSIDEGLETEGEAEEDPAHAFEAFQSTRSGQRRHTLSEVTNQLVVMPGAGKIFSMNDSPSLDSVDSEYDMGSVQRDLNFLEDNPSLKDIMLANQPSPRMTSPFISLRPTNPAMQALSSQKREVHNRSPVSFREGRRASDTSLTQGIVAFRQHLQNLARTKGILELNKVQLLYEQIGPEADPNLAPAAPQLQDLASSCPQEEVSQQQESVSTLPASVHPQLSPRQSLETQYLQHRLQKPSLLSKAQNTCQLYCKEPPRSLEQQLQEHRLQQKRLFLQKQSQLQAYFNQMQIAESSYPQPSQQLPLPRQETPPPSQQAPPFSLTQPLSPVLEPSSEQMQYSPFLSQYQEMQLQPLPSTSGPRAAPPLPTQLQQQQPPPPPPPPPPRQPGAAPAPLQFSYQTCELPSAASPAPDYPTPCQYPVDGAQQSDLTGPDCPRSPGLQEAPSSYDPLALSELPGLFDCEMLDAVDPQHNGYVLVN
Data set [11] can be described thus: Oral bioavailability in mouse at 3 mg/kg. The data set is classed as ADME, organism-based. The note with it: in vivo. The gist of the method: as §2
For data set [12], the target named is T2, NUAK family SNF1-like kinase 1 (Homo sapiens, UniProt O60285).
T2 sequence (O60285 whole entry): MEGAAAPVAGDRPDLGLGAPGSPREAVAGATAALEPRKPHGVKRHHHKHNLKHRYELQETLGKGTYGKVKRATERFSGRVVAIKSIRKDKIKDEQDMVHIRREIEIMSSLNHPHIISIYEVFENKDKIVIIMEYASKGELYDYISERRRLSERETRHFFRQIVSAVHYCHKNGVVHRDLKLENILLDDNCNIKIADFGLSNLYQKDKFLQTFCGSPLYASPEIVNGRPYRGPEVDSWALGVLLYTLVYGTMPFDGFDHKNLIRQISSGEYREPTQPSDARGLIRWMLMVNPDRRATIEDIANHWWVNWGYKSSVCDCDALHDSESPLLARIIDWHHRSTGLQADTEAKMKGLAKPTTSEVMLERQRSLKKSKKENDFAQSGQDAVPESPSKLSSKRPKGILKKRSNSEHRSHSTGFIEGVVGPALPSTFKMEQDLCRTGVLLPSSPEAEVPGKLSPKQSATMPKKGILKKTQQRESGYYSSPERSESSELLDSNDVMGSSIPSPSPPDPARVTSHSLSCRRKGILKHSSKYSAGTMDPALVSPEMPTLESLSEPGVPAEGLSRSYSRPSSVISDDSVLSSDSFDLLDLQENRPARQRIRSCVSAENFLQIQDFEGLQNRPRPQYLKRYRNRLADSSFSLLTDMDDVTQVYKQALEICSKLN
Nature of the data set: Inhibition of N-terminal GST-tagged full length human NuaK1 (1 to 661 end residues) expressed in baculovirus expression system using fluorecence-labeled substrate by MCE assay.

A short description of data set [13]: Half life in mouse at 3 mg/kg, ip. The data set is classed as ADME, organism-based. As to conditions: in vivo. The gist of the method:
as §2

For data set [14], the target named is NT-3 growth factor receptor (Homo sapiens, UniProt Q16288). The data set can be described thus: Inhibition of N-terminal GST-tagged human TRKC cytoplasmic domain (456 to 825 end residues) expressed in baculovirus expression system using fluorecence-labeled substrate by MCE assay.
Chain of NT-3 growth factor receptor (Q16288 whole entry, the tested form may be a part): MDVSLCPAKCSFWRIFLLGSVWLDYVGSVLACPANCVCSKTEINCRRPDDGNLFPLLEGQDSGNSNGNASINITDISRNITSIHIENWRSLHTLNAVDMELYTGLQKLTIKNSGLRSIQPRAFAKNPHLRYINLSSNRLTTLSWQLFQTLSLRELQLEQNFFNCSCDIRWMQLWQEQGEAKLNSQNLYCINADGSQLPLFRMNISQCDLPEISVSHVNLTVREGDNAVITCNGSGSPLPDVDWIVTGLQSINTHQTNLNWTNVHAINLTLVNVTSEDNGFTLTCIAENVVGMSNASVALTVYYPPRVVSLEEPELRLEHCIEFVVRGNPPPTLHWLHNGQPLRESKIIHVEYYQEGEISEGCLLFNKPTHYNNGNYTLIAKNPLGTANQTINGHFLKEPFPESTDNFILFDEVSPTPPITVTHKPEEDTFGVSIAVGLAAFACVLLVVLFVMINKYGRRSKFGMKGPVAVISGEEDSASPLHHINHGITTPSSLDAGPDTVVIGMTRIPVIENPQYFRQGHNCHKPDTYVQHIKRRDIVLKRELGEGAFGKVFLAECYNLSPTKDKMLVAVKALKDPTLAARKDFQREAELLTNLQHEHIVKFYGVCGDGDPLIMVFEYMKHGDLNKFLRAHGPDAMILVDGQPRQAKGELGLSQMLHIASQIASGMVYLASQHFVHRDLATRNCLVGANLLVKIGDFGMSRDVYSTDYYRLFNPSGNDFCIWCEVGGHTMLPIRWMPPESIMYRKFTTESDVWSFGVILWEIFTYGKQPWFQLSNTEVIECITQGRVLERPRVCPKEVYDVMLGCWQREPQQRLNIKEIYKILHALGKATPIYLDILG
The next data set is filed under the species Mus musculus. Nature of the data set: animal or person. The note with it: Mus musculus, 697, ip, 10 min, read-out: INH.
Data set [15] is described as follows: Cmax in mouse at 3 mg/kg, po. The note with it: in vivo. Also on record: dose 3 mg/kg, route oral. The data set is classed as ADME, organism-based. The gist of the method: as §2
The target of data set [16] is High affinity nerve growth factor receptor (Homo sapiens, UniProt P04629). The data set can be described thus: Inhibition of N-terminal GST-tagged human TRKA cytoplasmic domain (436 to 790 end residues) expressed in baculovirus expression system using fluorecence-labeled substrate by MCE assay.
Chain of High affinity nerve growth factor receptor (P04629 whole entry, the tested form may be a part): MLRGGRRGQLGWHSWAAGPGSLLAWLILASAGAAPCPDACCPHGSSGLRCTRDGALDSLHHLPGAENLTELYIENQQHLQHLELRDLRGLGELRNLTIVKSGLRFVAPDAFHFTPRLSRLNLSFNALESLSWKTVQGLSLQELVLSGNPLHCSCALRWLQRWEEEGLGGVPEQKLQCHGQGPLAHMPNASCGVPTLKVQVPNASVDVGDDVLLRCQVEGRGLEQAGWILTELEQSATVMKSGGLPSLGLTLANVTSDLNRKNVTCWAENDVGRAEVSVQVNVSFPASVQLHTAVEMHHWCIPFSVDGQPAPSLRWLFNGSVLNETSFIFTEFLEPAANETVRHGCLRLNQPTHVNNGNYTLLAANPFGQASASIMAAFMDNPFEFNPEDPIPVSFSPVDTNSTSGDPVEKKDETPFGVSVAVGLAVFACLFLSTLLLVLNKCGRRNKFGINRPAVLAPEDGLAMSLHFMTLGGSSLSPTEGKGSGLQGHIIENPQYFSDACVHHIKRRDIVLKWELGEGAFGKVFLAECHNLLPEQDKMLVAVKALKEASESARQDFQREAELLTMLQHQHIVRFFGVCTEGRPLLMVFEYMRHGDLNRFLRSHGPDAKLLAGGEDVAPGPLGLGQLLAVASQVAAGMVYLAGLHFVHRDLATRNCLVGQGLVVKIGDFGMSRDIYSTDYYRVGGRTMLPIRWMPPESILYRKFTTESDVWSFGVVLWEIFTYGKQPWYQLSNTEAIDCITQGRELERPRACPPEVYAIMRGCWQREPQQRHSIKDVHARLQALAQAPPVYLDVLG
The target in data set [17] is STE20-like serine/threonine-protein kinase (Homo sapiens, UniProt Q9H2G2). Nature of the data set: Inhibition of N-terminal GST-tagged full length human SLK (1 to 1152 end residues) expressed in baculovirus expression system using fluorecence-labeled substrate by MCE assay.
Chain of STE20-like serine/threonine-protein kinase (Q9H2G2 whole entry): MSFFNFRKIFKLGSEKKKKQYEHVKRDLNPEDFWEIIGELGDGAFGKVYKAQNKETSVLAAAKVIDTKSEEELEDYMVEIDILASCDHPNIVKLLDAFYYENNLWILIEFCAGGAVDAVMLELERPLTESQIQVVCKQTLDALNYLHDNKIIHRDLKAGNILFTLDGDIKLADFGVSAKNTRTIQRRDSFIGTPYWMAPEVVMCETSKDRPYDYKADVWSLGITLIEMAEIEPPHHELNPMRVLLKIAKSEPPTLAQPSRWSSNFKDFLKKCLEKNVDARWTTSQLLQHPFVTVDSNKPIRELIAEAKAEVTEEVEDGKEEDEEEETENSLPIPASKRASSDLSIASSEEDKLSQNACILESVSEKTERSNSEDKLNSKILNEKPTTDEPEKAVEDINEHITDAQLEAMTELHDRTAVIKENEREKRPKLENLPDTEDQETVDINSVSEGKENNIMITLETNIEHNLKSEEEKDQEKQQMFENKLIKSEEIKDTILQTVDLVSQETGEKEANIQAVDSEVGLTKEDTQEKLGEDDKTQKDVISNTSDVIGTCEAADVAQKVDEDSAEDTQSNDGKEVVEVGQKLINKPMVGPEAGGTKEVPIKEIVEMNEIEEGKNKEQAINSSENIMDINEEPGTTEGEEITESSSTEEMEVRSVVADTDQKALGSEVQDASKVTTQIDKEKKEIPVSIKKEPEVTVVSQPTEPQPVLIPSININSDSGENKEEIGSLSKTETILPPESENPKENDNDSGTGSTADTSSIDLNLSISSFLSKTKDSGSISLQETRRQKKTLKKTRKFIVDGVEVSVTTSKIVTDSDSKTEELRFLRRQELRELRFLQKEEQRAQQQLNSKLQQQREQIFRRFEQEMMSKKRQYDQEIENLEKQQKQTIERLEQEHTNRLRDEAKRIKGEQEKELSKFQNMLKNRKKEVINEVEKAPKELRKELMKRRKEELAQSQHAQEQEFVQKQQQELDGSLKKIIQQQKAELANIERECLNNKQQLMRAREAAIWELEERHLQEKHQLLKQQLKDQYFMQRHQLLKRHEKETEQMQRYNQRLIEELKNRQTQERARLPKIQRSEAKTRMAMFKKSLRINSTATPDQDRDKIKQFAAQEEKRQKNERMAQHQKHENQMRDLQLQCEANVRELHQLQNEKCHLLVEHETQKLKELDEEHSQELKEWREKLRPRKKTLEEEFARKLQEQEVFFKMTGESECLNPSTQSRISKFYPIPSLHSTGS

Bounds are passed on as bounds.

In the case of `CCC[C@H](C)Nc1ncc2c(-c3ccnc(N4CCNCC4)c3)cn([C@H]3CC[C@H](O)CC3)c2n1`, in [1], the AUC(0-t) was 1500 nM·h. Also, the clearance in data set [2] turned out to be 3.3 L/h/kg. The same compound came in with a Cmax in data set [3] of 3.5 µM. Moreover, the half-life in data set [4] is 2.6 h.

`CCCCNc1ncc2c(-c3ccc(CN4CCN(C)CC4)cc3)cn([C@H]3CC[C@H](O)CC3)c2n1` returned an inhibition in data set [5] of 100%.

With `CCC[C@H](C)Nc1ncc2c(-c3ccc(CN4C5CCC4CC5)cc3)cn([C@H]3CC[C@H](O)CC3)c2n1`, the AUC(0-t) in data set [1] turned out to be 280 nM·h. Also, the clearance in data set [2] amounted to 18.1 L/h/kg. Besides, the highest level in data set [3] (Cmax) was 0.1 µM. Also, in data set [4], the half-life is 1.8 h.

As for `CCC[C@H](C)Nc1ncc2c(-c3ccc(CN4CCCN(C)CC4)cc3)cn([C@H]3CC[C@H](O)CC3)c2n1`, the IC50 in [6] was more than 0.1 µM; in data set [10] it was more than 0.1 µM; in data set [12], more than 0.1 µM; in data set [14], 0.0084 µM; in data set [16], 0.0036 µM; in data set [17] it was 0.047 µM. In addition, in data set [7], the Tmax is 5 min. The figures for the half-life in data set [8], in [13] and in [4] were 3 h, 1.43 h and 3 h, respectively. For the same compound, the Cmax in data set [9] turned out to be 0.6 µM; in data set [3] it was 5.2 µM; in data set [15], 0.061 µM. The bioavailability in [11] came out at 15%. The same compound displayed an AUC(0-t) in data set [1] of 2700 nM·h. This compound also registered a clearance in data set [2] of 1.74 L/h/kg. In addition, the inhibition at 30 mg/kg in the data set listed under Mus musculus amounted to 75%.

`CCC[C@H](C)Nc1ncc2c(-c3ccc(CN4CCOCC4)cc3)cn([C@H]3CC[C@H](O)CC3)c2n1` returned an AUC(0-t) in data set [1] of 2200 nM·h. Also, in data set [2], the clearance came out at 2.46 L/h/kg. In data set [3], the highest level (Cmax) was 8.6 µM. Besides, the half-life in data set [4] was 1.4 h.

Consider `CCC[C@H](C)Nc1ncc2c(-c3ccc(CNCCN(CC)CC)cc3)cn([C@H]3CC[C@H](O)CC3)c2n1`, for which, in data set [1], the AUC(0-t) is 1200 nM·h. The compound further showed a clearance in [2] of 3.24 L/h/kg. The Cmax in data set [3] amounted to 1.7 µM. In data set [4], the half-life is 3.65 h.

In the case of `CCC[C@H](C)Nc1ncc2c(-c3ccc(S(=O)(=O)N4CCN(C)CC4)cc3F)cn([C@H]3CC[C@H](O)CC3)c2n1`, the AUC(0-t) in data set [1] worked out at 1600 nM·h. Further, in data set [2], the clearance worked out at 3 L/h/kg. In data set [3], this compound returned a Cmax of 6.5 µM. This compound had a half-life in data set [4] of 0.65 h.

`CCC[C@H](C)Nc1ncc2c(-c3cnn(C4CCNCC4)c3)cn([C@H]3CC[C@H](O)CC3)c2n1` showed an AUC(0-t) in [1] of 2800 nM·h. In addition, in [2], the clearance was 1.92 L/h/kg. This compound came in with a Cmax in data set [3] of 13.8 µM. The same compound had a half-life in [4] of 2.1 h.

The values are drawn from ChEMBL document CHEMBL4270664 (J Med Chem, 2018).
